Bioassay records: PubChem, Sanford-Burnham Center for Chemical Genomics
In the library only some 1.9% were active in any assay of this set; here they are far more common.
Scp1 inh: inhibitors of human Scp-1 phosphatase; Q9GZU7; Recombinant Scp1, phosphopeptide, malachite green phosphate absorbance; inhibition, % at 20 µM; 340,000 compounds, 0.88% hits;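 active means inhibition above about 50% at 20 µM, limit read from the data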;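 further: plate controls were DMSO wells with enzyme for no effect and wells lacking enzyme for full effect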
Target sequence (Q9GZU7 76-261 limits assumed): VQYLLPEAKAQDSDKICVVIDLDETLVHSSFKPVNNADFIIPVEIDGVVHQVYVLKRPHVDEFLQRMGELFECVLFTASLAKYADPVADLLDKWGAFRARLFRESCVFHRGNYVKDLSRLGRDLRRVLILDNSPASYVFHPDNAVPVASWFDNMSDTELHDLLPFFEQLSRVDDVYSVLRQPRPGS
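Test system: SCP-1 phosphatase catalytic domain, residues 76-261 | Compound dosing: One concentration, 20 µM, with 1.0% DMSO | Schedule: 45 min room-temperature reaction, 5 min colour, 30 min stabiliser | Detection: Absorbance at 630 nm | Read-out basis: % inhibition of SCP-1 phosphate liberation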
FAS-TE inh: FAS thioesterase (human) inhibition; P49327; recombinant FAS-TE, OMFH fluorogenic substrate, fluorescence endpoint; inhibition, % at 15 µM; 360,000 compounds, 0.67% hits; AID 602261;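 active means compounds whose normalised, plate-corrected inhibition of enzyme fluorescence in the single-dose primary screen is 50% or more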;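 further: 0% = DMSO with enzyme and 100% = substrate without enzyme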
LMPTP block: blocks human LMPTP phosphatase; 360,000 compounds, 0.22% hits; inhibition, % at 20 µM; AID 651560; P24666; recombinant LMPTP-A, OMFP fluorogenic substrate, fluorescence intensity;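 active means compounds that cut the enzyme signal by at least half of the control window in the single-dose screen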;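 further: plate controls were DMSO wells with enzyme plus substrate for no effect and substrate without enzyme for full effect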
Target sequence (P24666 whole entry, looked up): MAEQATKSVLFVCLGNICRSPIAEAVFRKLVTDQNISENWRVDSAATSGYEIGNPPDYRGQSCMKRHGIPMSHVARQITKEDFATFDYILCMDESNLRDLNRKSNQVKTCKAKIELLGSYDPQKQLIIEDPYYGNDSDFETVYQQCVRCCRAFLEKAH
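test system = LMPTP-A | amount = 0.625 nM LMPTP-A final | reagent = fluorogenic phosphatase substrate OMFP at 400 µM final | incubation = 50 min at room temperature | benchmarks = no-enzyme low control, uninhibited high control | medium = Bis-Tris pH 6.0, DTT, detergent | signal = fluorescence intensity of OMFP turnover product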
SUMO1 PPI mod: modulators of human SUMO1-mediated protein-protein interactions; P63165; SUMO1 binding to a labelled peptide, TR-FRET, 1 h; inhibition, % at 20 µM; 360,000 compounds, 0.33% hits; in the data active means inhibition above about 37%
Target sequence (P63165 whole entry, looked up): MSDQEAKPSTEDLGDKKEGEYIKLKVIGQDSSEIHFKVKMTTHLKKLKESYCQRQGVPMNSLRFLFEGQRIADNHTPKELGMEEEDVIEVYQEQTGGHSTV
STEP block: inhibitors of human striatal-enriched phosphatase STEP; recombinant STEP, OMFP fluorogenic substrate, fluorescence; inhibition, % at 20 µM; 360,000 compounds, 0.25% hits;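 active means inhibition at 20 µM, scaled per plate between control wells, above about 37%, limit read from the data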;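 further: 0% = DMSO with enzyme and substrate and 100% = substrate only without enzyme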
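medium = Bis-Tris buffer pH 6.0, 2.5 mM DTT, 0.005% Tween 20 | test system = STEP (striatal-enriched tyrosine phosphatase) enzyme, cell-free | measure = normalized % inhibition | compound dosing = 20 µM, 1% DMSO | also added = 25 µM OMFP | schedule = reaction 20 min, ambient temperature | measured by = fluorescence read at 480 nm ex / 540 nm em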
STEP inh conf: confirmation of human STEP phosphatase inhibitors. shares compounds with STEP block. recombinant STEP, OMFP fluorogenic substrate, fluorescence. inhibition, % at 20 µM. 520 compounds, 32% hits. AID 623866; call rule not given here;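 further: 0% = enzyme with substrate plus DMSO and 100% = substrate without enzyme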
Numbers without * were called inactive; / = no result shown.

SMILES | Scp1 inh | FAS-TE inh | LMPTP block | SUMO1 PPI mod | STEP block | STEP inh conf
CCc1nnc(NC(=O)C2c3ccccc3Oc3ccccc32)s1 | -11 | 6 | 0 | 3 | -1 | /
Cc1noc(C)c1NC(=O)N(C)C[C@H]1Oc2c(NC(=O)Nc3ccc(C(F)(F)F)cc3)cccc2C(=O)N([C@H](C)CO)C[C@@H]1C | -6 | 23 | -1 | -3 | -4 | /
NS(=O)(=O)c1ccccc1 | -4 | -4 | -2 | 1 | 68* | 47*
O=C(CSc1nc(-c2ccc(F)cc2)nc2c1Cc1ccccc1O2)Nc1cccc(C(=O)O)c1 | 89* | 7 | 88* | 108* | 97* | 13*
Cc1ccc(NC(=O)c2cccc(S(=O)(=O)Nc3c(C)n(C)n(-c4ccccc4)c3=O)c2)cc1C | -2 | / | / | / | / | /
NS(=O)(=O)c1ccc(NC(=S)N2CCN(c3ccccc3Cl)CC2)cc1 | -11 | -6 | -1 | 8 | -2 | /
Cc1ccc(NC(=O)CCn2c(=S)oc3ccccc32)cc1F | 25 | 0 | 36 | 11 | 48* | 38*
COc1ccc(-n2cccc2/C=C2/NC(=O)N(c3cccc(Cl)c3)C2=O)cc1 | 7 | -4 | -1 | 1 | 2 | /
CC(C)NC(=O)C1(C)CCCCN1Cc1ccc(OCc2ccccc2)cc1 (configuration not stated) | / | 12 | -2 | 1 | -2 | /
Nc1sc2c(c1C(=O)NCCc1ccccc1)CCCC2 | / | / | 0 | -2 | / | /
CCN1CCN(C(=S)c2ccc([N+](=O)[O-])cc2)CC1 | 1 | -9 | -1 | -20 | 62* | 24
COC(=O)[C@]12CCCCC=C1N(CCC1=CCCCC1)C(=O)[C@H](CC(=O)N1CCCCC1)C2 | / | 8 | 1 | 3 | / | /
CC1=C(C(=O)OC(C)C)[C@@H](c2ccc(C)o2)NC(=O)N1 | -7 | -4 | 0 | 3 | 120* | 2
O=c1cc(-c2ccncc2)oc2c1ccc1ccccc12 | -5 | 6 | -2 | -11 | 3 | /
CC(C)(C)C(=O)Nc1ccc(C(=O)Nc2cccc(Oc3ccc(C(=O)O)c(C(=O)O)c3)c2)cc1 | 18 | -1 | -1 | 13 | 60* | 82*
CC1(C)CC(NC(=S)Nc2ccc(S(N)(=O)=O)cc2)CC(C)(C)N1 | 7 | -3 | 2 | -1 | 63* | 16
O=C1CSc2cc(Cl)ccc2N1 | 10 | -4 | 0 | 1 | 37* | 16
CCN1CCN(C(=S)c2ccc(Cl)cc2)CC1 | -5 | -4 | 0 | -1 | 95* | 63*
Cc1ccc(C(=O)N[C@H](C(=O)NC2CCCCC2)C(C)C)cc1 | -10 | -6 | 0 | 3 | 0 | /
COc1ccc(/C=N/NC(=O)c2nnn(-c3nonc3N)c2CN(C)c2ccccc2)cc1 | -6 | 18 | 3 | -5 | 73* | -2
CC(C)NC(=O)c1cc(C2CCCCN2S(=O)(=O)c2cccc3cccnc23)on1 (configuration not stated) | / | -6 | -1 | 4 | 3 | /
O=C(N/N=C/c1ccccn1)c1ccc(Br)cc1 | -12 | -14 | -1 | -6 | 72* | 3
COc1ccccc1NC(=O)CCS(=O)(=O)c1ccc2c(c1)NC(=O)C(C)S2 (configuration not stated) | -9 | -1 | -1 | 0 | 62* | 1
COc1ccc(N2CCN(C(c3cccs3)C(C)NC(=O)C(=O)N3CCCC3)CC2)cc1 (configuration not stated) | -7 | -2 | 0 | -5 | 60* | 14
COc1ccccc1-c1noc(CCC(=O)NC2CCCC2)n1 | -5 | -5 | 0 | -1 | 5 | /
Cc1ccc(NC(=O)N(CCCN2CCOCC2)Cc2cc3cc4c(cc3[nH]c2=O)OCO4)cc1 | 16 | -5 | 1 | -4 | -1 | /
COc1ccccc1-c1sc2ccccc2c1-c1ccc2c(c1)OCO2 | -9 | 24 | 3 | 1 | 2 | /
COc1cc(/C=C2/C(=O)NN(c3cccc(C)c3)C2=O)cc([N+](=O)[O-])c1O | 40 | -3 | 43 | 10 | 51* | 45*
